Common to all, as to type: in vivo, C57BL/6N mice
The test system of one data set is Mmp2 mRNA. In words: Quantitative RT-PCR of Mmp2 mRNA in lungs of PF model. To be noted: for increase of Mmp2 mRNA level vs PBS-treated control lungs: qRT-PCR normalised to β-actin, mean ± SD. The procedure, abridged:
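Mouse lung Mmp2 mRNA was measured by qRT-PCR (Superscript II RT) with gene-specific Mmp2 and β-actin primers. Cycling was 50 °C for 2 min and 95 °C for 10 min, then 40 cycles of 95 °C for 15 s and 60 °C for 40 s. Values were normalised to β-actin by ΔΔCt, with day-21 PBS lungs set as 1. Samples were taken on days 7/14/21 post-BLM; mean ± SD.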

A short description of data set [1]: Body weight in BLM-induced mouse PF model. To be noted: mice that received BLM, no SCGB3A2 treatment. In outline:
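C57BL/6N mice (7–8 weeks old, n = 10 per group) received one intratracheal dose of BLM (1.5 units/kg) by intubation, or PBS as control. Body weight was tracked over the 21-day study and expressed relative to the group's average day 0 weight, which was set as 100%.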

For data set [2], the system named is MMP-2. Nature of the data set: Western blot of active MMP-2 protein in lungs. Particulars: day 21 PF model, SCGB3A2-treated. In outline:
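Minced lung was lysed in RIPA buffer (Tris, NaCl, SDS, deoxycholate, Triton X-100, EDTA, NaF, orthovanadate) with protease inhibitors. Lysates were reduced, run on 10% SDS-PAGE, transferred to PVDF and blocked in TBS-Tween with 5% milk. Blots were probed with rabbit anti-MMP-2 ([…]) and β-actin, then an HRP secondary, and read by chemiluminescence on film or imager. Lungs were taken on day 21.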

Data set [3] has as its target MMP-2 (Mus musculus, UniProt P33434). In words: Fluorescence microscopy of cleaved MMP-P12 in lung sections. Particulars: SCGB3A2-treated lung sections. In outline: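 Fibrotic mouse lungs were frozen, and 10 μm sections were air-dried, fixed in cold acetone for 20 min, air-dried for 30 min at RT and blocked with 10% BSA for 30 min. Sections were incubated with rabbit anti-MMP2 (10 μg/mL) for 60 min at RT in the dark, then Cy3 donkey anti-rabbit, and mounted in DAPI. Cy5.5 from the cleaved probe was viewed directly by epifluorescence at ×400.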

The subject of another data set is collagen fibers. In words: Masson's trichrome staining of collagen in lung sections. Particulars: day 21; SCGB3A2 0.25 mg/kg/day i.v. for five days from day 7 after BLM. The procedure, abridged:
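Lungs were inflated and fixed in 4% paraformaldehyde, embedded in paraffin, cut into 4-μm whole-lung sections and stained with Masson's trichrome (collagen blue), with H&E alongside. Lungs were collected on day 21.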

MMP-2 (Mus musculus, UniProt P33434), sequence (P33434 110-662): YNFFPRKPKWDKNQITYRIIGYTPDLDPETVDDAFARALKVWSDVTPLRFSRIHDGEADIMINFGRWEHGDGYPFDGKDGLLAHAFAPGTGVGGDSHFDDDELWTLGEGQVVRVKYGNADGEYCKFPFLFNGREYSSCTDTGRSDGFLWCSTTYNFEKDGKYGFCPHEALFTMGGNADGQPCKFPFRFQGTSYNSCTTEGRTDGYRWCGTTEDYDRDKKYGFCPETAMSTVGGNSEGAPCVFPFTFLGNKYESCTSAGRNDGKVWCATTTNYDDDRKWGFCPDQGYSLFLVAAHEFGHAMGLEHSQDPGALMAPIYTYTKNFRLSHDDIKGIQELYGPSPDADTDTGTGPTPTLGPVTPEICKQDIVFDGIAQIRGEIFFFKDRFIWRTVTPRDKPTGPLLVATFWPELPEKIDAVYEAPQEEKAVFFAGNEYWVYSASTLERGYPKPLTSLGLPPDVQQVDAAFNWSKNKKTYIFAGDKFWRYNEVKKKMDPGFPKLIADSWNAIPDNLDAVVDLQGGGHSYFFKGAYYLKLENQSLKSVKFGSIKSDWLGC

As for bleomycin [BLM], the entries for the “increase of Mmp2 mRNA level vs PBS-treated control lungs” value in the data set with Mmp2 mRNA (day 7 post-BLM administration), in the data set on Mmp2 mRNA (day 14 post-BLM administration) and in the data set on Mmp2 mRNA (day 21 post-BLM administration) were 4.25±0.84 folds, 6±1.05 folds and 9±1.87 folds, respectively. In addition, the “body weight loss by day 21” value in data set [1] is recorded as ~ 20%.

B1: SCGB3A2: purified recombinant mouse secretoglobin 3A2 protein, given as treatment for PF (protein, UniProt Q920H1 22-91, looked up)
Secretoglobin family 3A …: LLINRLPVVDKLPVPLDDIIPSFDPLKMLLKTLGISVEHLVTGLKKCVDELGPEASEAVKKLLEALSHLV
Take B1: the “active MMP-2 protein expression vs no treatment group” value in the data set with MMP-2 [2] was “decreased”. Also, in the data set with MMP-2 [3], the “MMP-P12 cleavage (green) and MMP-2 (red) signals in lung sections” value is listed as “weak”. In the data set with collagen fibers, the “collagen expression in lungs vs BLM only-treated group” value is “much lower”. Besides, the “Mmp2 mRNA expression vs no treatment group” value in the data set on Mmp2 mRNA (day 21 PF model, SCGB3A2-treated, qRT-PCR) is “decreased”.
